Experimental findings from ChEMBL document CHEMBL6092224, “The Discovery and Preclinical Profile of ALG-000184, a Prodrug of the Potent Hepatitis B Virus Capsid Assembly Modulator ALG-001075” (J Med Chem, 2024) are described below.

The pEC50 is the negative decadic logarithm of the EC50, by convention in mol/L. Lower therefore signals a large EC50. By clearance is commonly meant a measure of how efficiently the substance is removed, as volume per time. A lower clearance goes with inefficient removal. For orientation: inhibition means the drop in the measured response relative to a control, in per cent. Lower therefore signals a weak effect. In general, half-life refers to the time in which the quantity being followed falls by half.

pEC50: −log10 of the molar value. The source made the active and inactive calls. No cut-off for these calls is given here.

The subject of data set [1] is Hepatitis B virus. The data set can be described thus: Antiviral activity against HBV infected in human HepG2.117 cells by qPCR analysis. Format: functional, organism-based. The gist of the method:
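HepG2.117 cells (integrated genotype D HBV genome, Tet-off promoter; kept in 1 μg/mL doxycycline) were seeded at 20,000 cells/well and given serial compound dilutions (2% DMSO) for 3 days at 37 °C. Lysates were taken in 0.33% NP40. Intracellular HBV DNA was quantified by qPCR and EC50/EC90 derived. For serum shift, 40% human serum was present during incubation. Mean ± SEM, n=3 (serum) or 13.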
(In qPCR the cycle at which signal appears reflects the starting amount.)

The nature of data set [2]: Clearance in mouse. Type of data set: ADME, organism-based. The note with it: in vivo.
Data set [3] deals with Mus musculus. In words: Effect on HBeAg level in C57BL/6 mouse infected with AAV-Hepatitis B virus at 50 mg/kg, po bid for 56 days followed by induction of compound washout period for 14 days. The note with it: time 70.0 day. Format: functional, organism-based.
Data set [4] in a line: Toxicity in C57BL/6 mouse infected with AAV-Hepatitis B virus assessed as change in body weight at 50 mg/kg, po bid for 56 days followed by induction of compound washout period for 14 days. Type of data set: organism-based. The note with it: in vivo, 1680 h, time 70 day.
The nature of data set [5]: Toxicity in C57BL/6 mouse infected with AAV-Hepatitis B virus assessed as change in ALT level at 50 mg/kg, po bid for 56 days followed by induction of compound washout period for 14 days. Type of data set: organism-based. The note with it: in vivo, 1680 h, time 70 day.
Data set [6] relates to Mus musculus. The data set can be described thus: Effect on HBsAg level in C57BL/6 mouse infected with AAV-Hepatitis B virus at 50 mg/kg, po bid for 56 days followed by induction of compound washout period for 14 days. The note with it: time 70.0 day. Type of data set: functional, organism-based.
In data set [7] the test system is Hepatitis B virus. The data set can be described thus: Antiviral activity against AAV-Hepatitis B virus infected in C57BL/6 mouse assessed as reduction in baseline HBV DNA production at 50 mg/kg, po bid for 56 days followed by induction of compound washout period measured after 7 days. Format: functional, organism-based. The note with it: time 63.0 day.
Data set [8] concerns Hepatitis B virus. The data set can be described thus: Antiviral activity against AAV-Hepatitis B virus infected in C57BL/6 mouse assessed as reduction in baseline HBV DNA production at 50 mg/kg, po qd measured after 7 days. Type of data set: functional. The note with it: time 7 day.
Another data set deals with hERG (KCNH2) (Homo sapiens, UniProt Q12809). In words: Inhibition of hERG expressed in mammalian cells at 10 uM by automated patch-clamp technique relative to control. Format: toxicity, cell-based. The note with it: mammalian cells expressing hERG. The essentials:
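Currents of hERG, Nav1.5 or Cav1.2 channels expressed in mammalian cells recorded by automated patch clamp (QPatch 48) at room temperature.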

Data set [9] can be described thus: Metabolic stability in mouse liver microsomes assessed as half life at 1 uM incubated upto 60 mins in presence of NADPH. Format: ADME, Microsome. The gist of the method: (§1)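 Compound at 1 μM incubated at 37 °C with liver microsomes of each species for 0, 15, 30 and 60 min, with and without NADPH; half-life determined.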
In general terms: Liver microsomes are a subcellular fraction often used to study metabolism.

Data set [10] can be described thus: Metabolic stability in human liver microsomes assessed as half life at 1 uM incubated upto 60 mins in presence of NADPH. Format: ADME, Microsome. The gist of the method:
as §1

Chain of hERG (KCNH2) (Q12809 whole entry): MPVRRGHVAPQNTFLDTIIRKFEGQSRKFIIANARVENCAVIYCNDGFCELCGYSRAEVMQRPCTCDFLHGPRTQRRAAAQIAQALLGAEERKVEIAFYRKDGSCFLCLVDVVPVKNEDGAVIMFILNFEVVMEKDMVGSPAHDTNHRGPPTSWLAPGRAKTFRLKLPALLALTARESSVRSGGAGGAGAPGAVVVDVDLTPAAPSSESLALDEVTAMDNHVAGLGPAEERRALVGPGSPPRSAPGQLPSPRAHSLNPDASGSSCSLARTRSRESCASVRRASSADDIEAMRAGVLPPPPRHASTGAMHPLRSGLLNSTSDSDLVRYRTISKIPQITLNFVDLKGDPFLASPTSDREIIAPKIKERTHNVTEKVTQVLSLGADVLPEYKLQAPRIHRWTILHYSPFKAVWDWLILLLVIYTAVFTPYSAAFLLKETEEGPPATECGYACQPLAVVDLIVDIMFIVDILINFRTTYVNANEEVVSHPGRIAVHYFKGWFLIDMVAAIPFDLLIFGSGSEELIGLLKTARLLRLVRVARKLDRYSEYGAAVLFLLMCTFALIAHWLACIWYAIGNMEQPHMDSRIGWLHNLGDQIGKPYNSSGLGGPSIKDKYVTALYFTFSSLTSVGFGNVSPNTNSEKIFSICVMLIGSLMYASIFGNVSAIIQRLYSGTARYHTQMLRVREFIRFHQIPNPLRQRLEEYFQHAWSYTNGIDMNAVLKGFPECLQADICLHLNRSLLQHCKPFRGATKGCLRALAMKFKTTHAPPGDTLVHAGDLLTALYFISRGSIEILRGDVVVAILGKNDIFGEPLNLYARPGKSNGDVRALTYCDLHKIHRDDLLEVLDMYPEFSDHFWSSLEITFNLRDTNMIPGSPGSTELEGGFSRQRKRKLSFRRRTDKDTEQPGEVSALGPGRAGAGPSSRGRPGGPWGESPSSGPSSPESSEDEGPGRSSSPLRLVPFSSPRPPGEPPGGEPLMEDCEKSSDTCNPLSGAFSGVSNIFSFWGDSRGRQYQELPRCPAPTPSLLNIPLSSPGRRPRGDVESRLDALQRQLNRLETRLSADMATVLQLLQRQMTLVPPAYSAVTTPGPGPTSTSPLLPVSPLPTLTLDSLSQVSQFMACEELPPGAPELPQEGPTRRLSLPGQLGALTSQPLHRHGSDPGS

In turn, `C#CC1(NC(=O)C(=O)c2c(C)c(C(=O)Nc3ccc(F)c(C#N)c3)n(C)c2C)CCC1` showed a pEC50 in the data set on Hepatitis B virus [1] of 9.14.

`C#CCNC(=O)C(=O)c1c(C)c(C(=O)Nc2ccc(F)c(C#N)c2)n(C)c1C`: the clearance in [2] was determined as 13.2 mL/min/kg. In addition, the pEC50 with Hepatitis B virus [1] was 8.54.

In turn, `C#CC1(NC(=O)C(=O)c2c(C)c(C(=O)Nc3ccc(F)c(C#N)c3)n(C)c2C)CCCC1` showed a pEC50 with Hepatitis B virus [1] of 8.70.

Regarding `C#CCNC(=O)C(=O)c1c(C)c(C(=O)Nc2ccc(F)c(C)c2)n(C)c1C`, the clearance in data set [2] was 54.3 mL/min/kg. The compound further gave a pEC50 in the data set on Hepatitis B virus [1] of 8.70.

The compound `C#CC1(NC(=O)C(=O)c2c(C)c(C(=O)Nc3ccc(F)c(C#N)c3)n(C)c2C)CC(F)(F)C1` had a pEC50 in the data set on Hepatitis B virus [1] of 9.49.

For `C[C@@H](NS(=O)(=O)c1cn(C)c(C(=O)Nc2ccnc(Cl)c2)c1F)C(F)(F)F`, the outcome in the data set on Mus musculus [3], in the data set on Mus musculus [6] and in the data set on Hepatitis B virus [7] was inactive. In addition, the Activity entry in data set [4] is given as “Non-toxic”; in data set [5], “Non-toxic”; in the data set on Hepatitis B virus [8], -2.5 log10IU/ml.

For `C#C[C@H](C)NC(=O)C(=O)c1c(C)c(C(=O)Nc2ccc(F)c(C#N)c2)n(C)c1C`, the pEC50 with Hepatitis B virus [1] was 9.01.

In the case of `C#C[C@@H](C)NC(=O)C(=O)c1c(C)c(C(=O)Nc2ccc(F)c(C#N)c2)n(C)c1C`, in the data set with Hepatitis B virus [1], the negative logarithm of the EC50 (pEC50) was 8.88.

In the case of `C#CC1(NC(=O)C(=O)c2c(C)c(C(=O)Nc3ccc(F)c(C#N)c3)n(C)c2C)CCOCC1`, the pEC50 with Hepatitis B virus [1] is 8.68.

Turning to `C#CC(C)(C)NC(=O)C(=O)c1c(C)c(C(=O)Nc2ccc(F)c(C#N)c2)n(C)c1C`, the negative-log EC50 (pEC50) with Hepatitis B virus [1] is 8.83.

For the compound `C#CC1(NC(=O)C(=O)c2c(C)c(C(=O)Nc3ccc(F)c(C#N)c3)n(C)c2C)CC1`, the pEC50 with Hepatitis B virus [1] was 9.35.

Regarding `C#CCNC(=O)C(=O)c1c(C)c(C(=O)Nc2ccc(F)c(C(F)(F)F)c2)n(C)c1C`, the pEC50 in the data set on Hepatitis B virus [1] was 8.58.

For the compound `C#CCNC(=O)C(=O)c1c(C)c(C(=O)Nc2ccc(F)c(F)c2)n(C)c1C`, the inhibition at 10 µM at hERG (KCNH2) was 31.2%. Moreover, the half-life at 1 µM in data set [9] is 40.4 min; in data set [10] it was above 60 min. This compound also returned a clearance in data set [2] of 78.2 mL/min/kg. The pEC50 with Hepatitis B virus [1] is 8.59.

As to `C#CC1(NC(=O)C(=O)c2c(C)c(C(=O)Nc3ccc(F)c(C#N)c3)n(C)c2C)CCS(=O)(=O)CC1`, the pEC50 with Hepatitis B virus [1] is 8.45.
